Drawing on ChEMBL document CHEMBL1765056, “Cytotoxic oleanane-type saponins from Albizia inundata” (J Nat Prod, 2011), this text covers IC50 and Activity for 9 molecules.

In general, pIC50 refers to the IC50 on a negative log10 scale, so that one unit is a factor of ten.

pIC50: −log10 of the molar value. Activity calls are given as the source filed them. The rule behind the calls is not given here.

Assay type in all cases: functional, cell-based
Assay [1] deals with SK-MEL-28. Description: Cytotoxicity against human SK-MEL-28 cells harboring BRAF […]/PTEN mutation assessed as cell viability by MTS assay. Put shortly:
(§1)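 Pure compounds tested at five concentrations from 50 nM to 20 uM. Readout is MTS viability, with IC50 derived per cell line. JMAR and MDA1986 are head and neck squamous carcinoma lines. B16F10 is a murine melanoma line and SKMEL28 a human melanoma line, both BRAF V600E; SKMEL28 also carries a PTEN mutation.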

Assay [2] in a line: Cytotoxicity against human MDA1986 cells assessed as cell viability by MTS assay. Put shortly:
as §1
Background: Tetrazolium dyes change colour on reduction, which living cells bring about.

Assay [3] relates to B16-F10. Nature of the assay: Cytotoxicity against mouse B16F10 cells harboring BRAF […] mutation assessed as cell viability by MTS assay. The method in brief: as §1
Assay [4] in a line: Cytotoxicity against human JMAR cells assessed as cell viability by MTS assay. The method in brief:
as §1

Assay [5] has as its system SK-MEL-28. Description: Cytotoxicity against human SK-MEL-28 cells harboring BRAF […]/PTEN mutation assessed as membrane disintegration by phase contrast microscopy. The method in brief:
(§2)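 Cells treated with increasing concentrations of saponins, then examined by phase-contrast microscopy for membrane disintegration.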

The test system of assay [6] is JMAR. Description: Cytotoxicity against human JMAR cells assessed as membrane disintegration by phase contrast microscopy. The method in brief: as §2
The species entered for assay [7] is Homo sapiens. Description: Cytotoxicity against human MDA1986 cells assessed as membrane disintegration by phase contrast microscopy. Put shortly:
as §2

The subject of assay [8] is B16-F10. Description: Cytotoxicity against mouse B16F10 cells harboring BRAF […] mutation assessed as membrane disintegration by phase contrast microscopy. The method in brief:
as §2

On to `CC1(C)CC[C@]2(C(=O)O)CC[C@]3(C)C(=CC[C@@H]4[C@@]5(C)CC[C@H](O[C@@H]6O[C@H](CO)[C@@H](O)[C@H](O)[C@H]6O[C@@H]6O[C@H](CO)[C@@H](O)[C@H](O)[C@H]6O)C(C)(C)[C@@H]5CC[C@]43C)[C@@H]2C1` [ACUTOSIDE A], for which the negative logarithm of the IC50 (pIC50) in assay [1], in assay [2], in assay [3] and in assay [4] was less than 4.70 throughout.

For the molecule `CC1(C)CC[C@]2(C(=O)O)[C@H](O)C[C@]3(C)C(=CC[C@@H]4[C@@]5(C)CC[C@H](O[C@@H]6O[C@H](CO[C@@H]7OC[C@H](O)[C@H](O)[C@H]7O[C@@H]7OC[C@H](O)[C@H](O)[C@H]7O)[C@@H](O)[C@H](O)[C@H]6O[C@@H]6O[C@H](CO)[C@@H](O)[C@H](O)[C@H]6O)C(C)(C)[C@@H]5CC[C@]43C)[C@@H]2C1`, the negative logarithm of the IC50 (pIC50) in assay [1], in assay [2], in assay [3] and in assay [4] was less than 4.70 throughout.

Regarding `CC(=O)N[C@H]1[C@H](O[C@H]2CC[C@]3(C)[C@H]4CC=C5[C@@H]6CC(C)(C)[C@@H]7C[C@]6(C(=O)O7)[C@H](O)C[C@@]5(C)[C@]4(C)CC[C@H]3C2(C)C)O[C@H](CO[C@@H]2OC[C@H](O)[C@H](O)[C@H]2O[C@@H]2OC[C@@H](O)[C@H](O)[C@H]2O)[C@@H](O)[C@@H]1O` [PROSAPOGENIN 4], the pIC50 in assay [1], in assay [2], in assay [3] and in assay [4] was less than 4.70 throughout.

As for `CC(=O)N[C@H]1[C@H](O[C@H]2CC[C@]3(C)[C@H]4CC=C5[C@@H]6CC(C)(C)[C@@H]7C[C@]6(C(=O)O7)[C@H](O)C[C@@]5(C)[C@]4(C)CC[C@H]3C2(C)C)O[C@H](CO[C@@H]2OC[C@H](O)[C@H](O)[C@H]2O[C@@H]2OC[C@H](O)[C@H](O)[C@H]2O)[C@@H](O)[C@@H]1O`, the pIC50 in assay [1], in assay [2], in assay [3] and in assay [4] was less than 4.70 each time.

Consider `CC1(C)CC[C@]2(C(=O)O)[C@H](O)C[C@]3(C)C(=CC[C@@H]4[C@@]5(C)CC[C@H](O[C@@H]6O[C@H](CO[C@@H]7OC[C@H](O)[C@H](O)[C@H]7O[C@@H]7OC[C@@H](O)[C@H](O)[C@H]7O)[C@@H](O)[C@H](O)[C@H]6O[C@@H]6O[C@H](CO)[C@@H](O)[C@H](O)[C@H]6O)C(C)(C)[C@@H]5CC[C@]43C)[C@@H]2C1`, for which the negative-log IC50 (pIC50) in assay [1], in assay [2], in assay [3] and in assay [4] was less than 4.70 throughout.

Regarding `CC(=O)N[C@H]1[C@H](O[C@H]2CC[C@]3(C)[C@H]4CC=C5[C@@H]6CC(C)(C)CC[C@]6(C(=O)O)CC[C@@]5(C)[C@]4(C)CC[C@H]3C2(C)C)O[C@H](CO[C@@H]2OC[C@H](O)[C@H](O)[C@H]2O)[C@@H](O)[C@@H]1O`, the result in assay [5], in assay [6], in assay [7] and in assay [8] was inactive. Further, the pIC50 in assay [1] is 4.91; in assay [2], 5.14; in assay [3], 5.33; in assay [4] it was 5.06.

For the molecule `CC1(C)CC[C@]2(C(=O)O)CC[C@]3(C)C(=CC[C@@H]4[C@@]5(C)CC[C@H](O[C@@H]6O[C@H](CO[C@@H]7OC[C@H](O)[C@H](O)[C@H]7O[C@@H]7OC[C@@H](O)[C@H](O)[C@H]7O)[C@@H](O)[C@H](O)[C@H]6O)C(C)(C)[C@@H]5CC[C@]43C)[C@@H]2C1` [PITHEDULOSIDE C], the result in assay [5], in assay [6], in assay [7] and in assay [8] was inactive. For the same molecule, the pIC50 in assay [1] was 5.07; in assay [2] it was 5.05; in assay [3], 5.16; in assay [4] it was 5.00.

`CC1(C)CC[C@]2(C(=O)O)CC[C@]3(C)C(=CC[C@@H]4[C@@]5(C)CC[C@H](O[C@@H]6O[C@H](CO[C@@H]7OC[C@H](O)[C@H](O)[C@H]7O[C@@H]7OC[C@H](O)[C@H](O)[C@H]7O)[C@@H](O)[C@H](O)[C@H]6O)C(C)(C)[C@@H]5CC[C@]43C)[C@@H]2C1`: the result in assay [5], in assay [6], in assay [7] and in assay [8] was inactive. The pIC50 in assay [1] is 5.09; in assay [2], 5.09; in assay [3] it was 5.20; in assay [4], 4.94.

Consider `CC(=O)N[C@H]1[C@H](O[C@H]2CC[C@]3(C)[C@H]4CC=C5[C@@H]6CC(C)(C)CC[C@]6(C(=O)O)[C@H](O)C[C@@]5(C)[C@]4(C)CC[C@H]3C2(C)C)O[C@H](CO[C@@H]2OC[C@H](O)[C@H](O)[C@H]2O)[C@@H](O)[C@@H]1O`, for which the outcome in assay [5], in assay [6], in assay [7] and in assay [8] was inactive. Further, the pIC50 is 5.04 in assay [1], 5.74 in assay [2], 5.29 in assay [3] and 5.55 in assay [4].
